In brackets after ≈: the same amount, converted by molar mass. Numbered stars: 1 amine (or outer) side, 2 acyl side, 3 side chain; on linkers, the order of the positions; unused ones are H or OH. Bridge positions count the residues as written; N and C are the ends. Square brackets hold non-standard residues; d marks the D form. Peptide text beside a SMILES is read from it. ξ: configuration not given here. X2 = O=C(CCC(=O)N1CCNCC1)Nc1cc(C[C@H](N[*:1])C(=O)[*:2])ccc1O; X3 = O=C(O)CCC(=O)Nc1cc(C[C@H](N[*:1])C(=O)[*:2])ccc1O; Gln(3R-OH) = NC(=O)C[C@@H](O)[C@H](N)C(=O)O; X1 = CCCCCCCCCCCCC[C@H](CC(=O)[*:1])O[*:2]; Pro(3S-OH) = O=C(O)[C@H]1NCC[C@@H]1O; Hyp = O=C(O)[C@@H]1C[C@@H](O)CN1; Orn = NCCC[C@H](N)C(=O)O; ξA = CC(N)C(=O)O
Legend:
Aspergillus fumigatus [1] = test: In vitro antifungal activity against Aspergillus fumigatus 8004 by broth microdilution method; assay type: functional
Summary of the method: (§1)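 Broth microdilution run to NCCLS M27-A guidelines. MIC read per that standard.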

Candida albicans [2] = test: In vitro antifungal activity against Candida albicans 13004 by broth microdilution method; assay type: functional; summary of the method: as §1
Aspergillus fumigatus [3] = test: In vitro antifungal activity against Aspergillus fumigatus FP1305 by broth microdilution method; assay type: functional; summary of the method: as §1
Candida albicans [4] = test: In vitro antifungal activity against Candida albicans FP633 by broth microdilution method; assay type: functional; summary of the method: as §1
Mus musculus [5] = species: Mus musculus; test: Ability to hemolyze ICR mouse RBCs at 1 mg/mL using microtiter red blood cell hemolysis assay.
Mus musculus [6] = test: Compound was evaluated in vivo for antifungal activity and efficacy in disseminated murine candidiasis was determined; assay type: functional

Structure (SMILES)	MIC (Aspergillus fumigatus [1]) [µg/mL]	MIC (Candida albicans [2]) [µg/mL]	MIC (Aspergillus fumigatus [3]) [µg/mL]	MIC (Candida albicans [4]) [µg/mL]	Hemolytic activity (Mus musculus [5]) [%]	ED50 (Mus musculus [6]) [mg/kg]
CCCCCCCCCCCCC[C@H](CC(=O)N[C@@H](C(=O)N[C@H](C)C(=O)N[C@@H](Cc1ccc(OCC(=O)N(C)C)cc1)C(=O)N[C@H](C(=O)N1C[C@H](O)C[C@H]1C(=O)N[C@@H](C(=O)N[C@H](C(=O)N1CC[C@H](O)[C@H]1C(=O)N[C@H](C(=O)NCC(=O)N[C@@H](C(N)=O)[C@@H](C)O)[C@H](O)CC(N)=O)[C@@H](C)O)[C@@H](C)O)C(C)C)[C@@H](C)O)OC(=O)[C@@H](C)CCCN	1 (≈ 0.612 µM)	1 (≈ 0.612 µM)	0.25 (≈ 0.153 µM)	0.5 (≈ 0.306 µM)	85	–
OC(Cn1cncn1)(Cn1cncn1)c1ccc(F)cc1F [FLUCONAZOLE]	–	–	–	–	–	> 20
CCCCCCCCCCCCC[C@H](CC(=O)N[C@@H](C(=O)N[C@H](C)C(=O)N[C@@H](Cc1ccc(O)c(NC(=O)CC[C@H](N)C(=O)O)c1)C(=O)N[C@H](C(=O)N1C[C@H](O)C[C@H]1C(=O)N[C@@H](C(=O)N[C@H](C(=O)N1CC[C@H](O)[C@H]1C(=O)N[C@H](C(=O)NCC(=O)N[C@@H](C(N)=O)[C@@H](C)O)[C@H](O)CC(N)=O)[C@@H](C)O)[C@@H](C)O)C(C)C)[C@@H](C)O)OC(=O)[C@@H](C)CCCN	1 (≈ 0.59 µM)	0.5 (≈ 0.295 µM)	0.5 (≈ 0.295 µM)	0.5 (≈ 0.295 µM)	60	1.02
CCCCCCCCCCCCC[C@H](CC(=O)N[C@H](C(=O)N[C@H](C)C(=O)N[C@@H](Cc1ccc(OCC(=O)NCCN)cc1)C(=O)N[C@H](C(=O)N1C[C@H](O)C[C@H]1C(=O)N[C@H](C(=O)N[C@H](C(=O)N1CC[C@H](O)[C@H]1C(=O)N[C@H](C(=O)NCC(=O)N[C@H](C(N)=O)[C@@H](C)O)[C@H](O)CC(N)=O)[C@@H](C)O)[C@@H](C)O)C(C)C)[C@@H](C)O)OC(=O)[C@@H](C)CCCN.Cl	1	1	0.5	1	45	–
C[C@@H]1[C@H](O)[C@@H](C)/C=C/C=C/C=C/C=C/C=C/C=C/C=C/[C@H](O[C@@H]2O[C@H](C)[C@@H](O)[C@H](N)[C@@H]2O)C[C@@H]2O[C@](O)(C[C@@H](O)C[C@@H](O)[C@H](O)CC[C@@H](O)C[C@@H](O)CC(=O)O[C@H]1C)C[C@H](O)[C@H]2C(=O)O [AMPHOTERICIN B]	–	–	–	–	–	0.132
CCCCCCCCCCCCC[C@@H]1CC(=O)N[C@@H]([C@@H](C)O)C(=O)NC(C)C(=O)N[C@@H](Cc2ccc(O)c(NC(=O)CCC(=O)N3CCNCC3)c2)C(=O)N[C@@H](C(C)C)C(=O)N2C[C@H](O)C[C@H]2C(=O)N[C@@H]([C@@H](C)O)C(=O)N[C@@H]([C@@H](C)O)C(=O)N2CC[C@H](O)[C@H]2C(=O)N[C@@H]([C@H](O)CC(N)=O)C(=O)NCC(=O)N[C@@H]([C@@H](C)O)C(=O)N[C@@H](CCCN)C(=O)O1 (stereo partly drawn) (T[ξA][X2]V[Hyp]TT[Pro(3S-OH)][Gln(3R-OH)]GT[Orn]; linker N-C via X1)	1 (≈ 0.582 µM)	1 (≈ 0.582 µM)	0.5 (≈ 0.291 µM)	1 (≈ 0.582 µM)	46	0.97
CCCCCCCCCCCCC[C@H](CC(=O)N[C@@H](C(=O)N[C@H](C)C(=O)N[C@@H](Cc1ccc(OCC(=O)NCCCn2ccnc2)cc1)C(=O)N[C@H](C(=O)N1C[C@H](O)C[C@H]1C(=O)N[C@@H](C(=O)N[C@H](C(=O)N1CC[C@H](O)[C@H]1C(=O)N[C@H](C(=O)NCC(=O)N[C@@H](C(N)=O)[C@@H](C)O)[C@H](O)CC(N)=O)[C@@H](C)O)[C@@H](C)O)C(C)C)[C@@H](C)O)OC(=O)[C@@H](C)CCCN.Cl	2	2	1	1	53	–
CCCCCCCCCCCCC[C@H](CC(=O)N[C@@H](C(=O)N[C@H](C)C(=O)N[C@@H](Cc1ccc(O)c(NC(=O)[C@H](N)CO)c1)C(=O)N[C@H](C(=O)N1C[C@H](O)C[C@H]1C(=O)N[C@@H](C(=O)N[C@H](C(=O)N1CC[C@H](O)[C@H]1C(=O)N[C@H](C(=O)NCC(=O)N[C@@H](C(N)=O)[C@@H](C)O)[C@H](O)CC(N)=O)[C@@H](C)O)[C@@H](C)O)C(C)C)[C@@H](C)O)OC(=O)[C@@H](C)CCCN	2 (≈ 1.21 µM)	2 (≈ 1.21 µM)	0.5 (≈ 0.303 µM)	1 (≈ 0.605 µM)	84	–
CCCCCCCCCCCCC[C@H](CC(=O)N[C@@H](C(=O)N[C@H](C)C(=O)N[C@@H](Cc1ccc(O)c(NC(=O)C[C@H](N)C(=O)O)c1)C(=O)N[C@H](C(=O)N1C[C@H](O)C[C@H]1C(=O)N[C@@H](C(=O)N[C@H](C(=O)N1CC[C@H](O)[C@H]1C(=O)N[C@H](C(=O)NCC(=O)N[C@@H](C(N)=O)[C@@H](C)O)[C@H](O)CC(N)=O)[C@@H](C)O)[C@@H](C)O)C(C)C)[C@@H](C)O)OC(=O)[C@@H](C)CCCN	0.5 (≈ 0.298 µM)	1 (≈ 0.595 µM)	0.25 (≈ 0.149 µM)	0.5 (≈ 0.298 µM)	75	0.8
CCCCCCCCCCCCC[C@H](CC(=O)N[C@H](C(=O)N[C@@H](C)C(=O)N[C@@H](Cc1ccc(OCC(=O)O)c(NC(=O)CCN)c1)C(=O)N[C@H](C(=O)N1C[C@H](O)C[C@H]1C(=O)N[C@@H](C(=O)N[C@H](C(=O)N1CC[C@H](O)[C@H]1C(=O)N[C@H](C(=O)NCC(=O)N[C@H](C(N)=O)[C@@H](C)O)[C@H](O)CC(N)=O)[C@@H](C)O)[C@@H](C)O)C(C)C)[C@@H](C)O)OC(=O)[C@@H](C)CCCN.Cl	0.5	0.5	0.125	0.5	23	0.72
CCCCCCCCCCCCC[C@H](CC(=O)N[C@@H](C(=O)N[C@H](C)C(=O)N[C@@H](Cc1ccc(O)c(NC(=O)[C@H](N)Cc2c[nH]cn2)c1)C(=O)N[C@H](C(=O)N1C[C@H](O)C[C@H]1C(=O)N[C@@H](C(=O)N[C@H](C(=O)N1CC[C@H](O)[C@H]1C(=O)N[C@H](C(=O)NCC(=O)N[C@@H](C(N)=O)[C@@H](C)O)[C@H](O)CC(N)=O)[C@@H](C)O)[C@@H](C)O)C(C)C)[C@@H](C)O)OC(=O)[C@@H](C)CCCN	2 (≈ 1.18 µM)	2 (≈ 1.18 µM)	2 (≈ 1.18 µM)	2 (≈ 1.18 µM)	65	–
CCCCCCCCCCCCC[C@@H]1CC(=O)N[C@@H]([C@@H](C)O)C(=O)N[C@@H](C)C(=O)N[C@@H](Cc2ccc(O)c(NC(=O)CCC(=O)O)c2)C(=O)N[C@@H](C(C)C)C(=O)N2C[C@H](O)C[C@H]2C(=O)N[C@@H]([C@@H](C)O)C(=O)N[C@@H]([C@@H](C)O)C(=O)N2CC[C@H](O)[C@H]2C(=O)N[C@@H]([C@H](O)CC(N)=O)C(=O)NCC(=O)N[C@@H]([C@@H](C)O)C(=O)N[C@@H](CCCN)C(=O)O1 (TA[X3]V[Hyp]TT[Pro(3S-OH)][Gln(3R-OH)]GT[Orn]; linker N-C via X1)	0.5 (≈ 0.303 µM)	1 (≈ 0.606 µM)	0.25 (≈ 0.152 µM)	0.5 (≈ 0.303 µM)	79	–
CCCCCCCCCCCCC[C@H](CC(=O)N[C@@H](C(=O)N[C@H](C)C(=O)N[C@@H](Cc1ccc(OCC(=O)O)cc1)C(=O)N[C@H](C(=O)N1C[C@H](O)C[C@H]1C(=O)N[C@@H](C(=O)N[C@H](C(=O)N1CC[C@H](O)[C@H]1C(=O)N[C@H](C(=O)NCC(=O)N[C@@H](C(N)=O)[C@@H](C)O)[C@H](O)CC(N)=O)[C@@H](C)O)[C@@H](C)O)C(C)C)[C@@H](C)O)OC(=O)[C@@H](C)CCCN	1 (≈ 0.622 µM)	0.5 (≈ 0.311 µM)	0.125 (≈ 0.0777 µM)	0.5 (≈ 0.311 µM)	76	–
